Screens as filed in PubChem BioAssay.
This is a sample that favours compounds with a hit; in the whole collection about 3.7% have one here.
KCNQ1 act: potentiators or activators of human KCNQ1 potassium channel; P51787; CHO-K1 KCNQ1, thallium flux FluxOR fluorescence; active compounds read high; AID 2648; B-score at 10 µM; hit rate 0.35% among 310,000;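 active = fluorescence ratio B-score, a plate-corrected score, at least three library SD, with initial intensity B-score within 5 SD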
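Doses: Single concentration per compound, DMSO matched to controls | Test system: KCNQ1-transfected CHO-K1 cells | Timing: 90 min dye loading and 20 min compound exposure, both at room temperature | Measured by: Kinetic FluxOR thallium fluorescence, 10-s 1-Hz baseline, 110-s post-stimulus read | Medium: Assay buffer with matched DMSO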
KCNK3 block: human KCNK3 channel inhibition, primary screen. O14649. CHO-KCNK3 thallium flux, FluxOR fluorescence; active compounds read low. B-score at 10 µM. hit rate 0.84% among 340,000. AID 602410;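 active = B-score under library mean minus 4 SD, starting fluorescence ratio at most library mean plus 5 SD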;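 also: more negative B-score means stronger inhibition of thallium flux through KCNK3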
KCNK9 block: inhibitors of human KCNK9 two-pore domain potassium channel | Q9NPC2 | HEK293 KCNK9, FluxOR thallium flux fluorescence; active compounds read low | B-score at 10 µM | hit rate 1.2% among 310,000;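 active = ratio B-score over 3 SD below the library mean, with starting fluorescence within 5 SD of its mean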;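 also: negative B-score means less thallium flux so channel inhibition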
hERG protect: shields human hERG channel from block by proarrhythmic agents. Q12809. CHO-hERG, FluxOR thallium flux, dofetilide IC70 present. activation (rescue from dofetilide block), less the hit threshold, % at 10 µM. hit rate 0.51% among 310,000;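 active = activation above the mean of controls blocked by dofetilide plus 5 SD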;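 also: thallium influx through hERG after potassium depolarization seen as dye fluorescence rise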
KCNQ1 inh: blocks the human KCNQ1 potassium channel; P51787; CHO-K1 KCNQ1, FluxOR thallium flux fluorescence; active compounds read high; B-score at 10 µM; hit rate 1.3% among 310,000; AID 2642;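 active = compounds whose thallium flux B-score, printed positive for inhibition, exceeds three library SD while starting fluorescence stays within three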;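 also: channel opened by potassium depolarization with thallium stimulus after 20 min compound exposure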
Kir21 block: Kir2.1 (mouse) channel inhibition. P35561. HEK293-Kir2.1, FluxOR thallium flux fluorescence; active compounds read low. B-score at 10 µM. hit rate 0.85% among 310,000. AID 1672;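 active = fluorescence ratio B-score at or below minus 3 SD of library scores, with starting-brightness B-score within 2 SD, cut at about -4.2 in these data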;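 also: channel flux triggered by added potassium and thallium sulfate stimulus; B-score of peak minus minimum fluorescence over baseline after thallium stimulus; more negative B-score means stronger Kir2.1 block with less thallium influx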
Target sequence (P35561 whole entry, looked up): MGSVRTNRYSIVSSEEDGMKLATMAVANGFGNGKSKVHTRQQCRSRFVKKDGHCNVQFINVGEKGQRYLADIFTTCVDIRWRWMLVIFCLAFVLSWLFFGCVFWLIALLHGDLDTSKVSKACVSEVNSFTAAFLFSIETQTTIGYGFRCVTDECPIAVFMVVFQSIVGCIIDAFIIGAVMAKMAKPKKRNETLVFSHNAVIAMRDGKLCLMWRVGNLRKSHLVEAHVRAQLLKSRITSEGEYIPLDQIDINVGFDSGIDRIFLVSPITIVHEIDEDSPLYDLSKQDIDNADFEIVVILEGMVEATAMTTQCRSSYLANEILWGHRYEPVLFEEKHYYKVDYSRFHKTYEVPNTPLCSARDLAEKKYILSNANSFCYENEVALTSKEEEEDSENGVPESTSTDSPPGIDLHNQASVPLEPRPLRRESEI
KCNK9 inh conf: human KCNK9 inhibitor confirmation. shares compounds with KCNK9 block. HEK293 KCNK9 cells, FluxOR thallium flux fluorescence. inhibition, % at 10 µM. hit rate 43% among 4,900. AID 492992;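 active = thallium signal inhibited by more than 5 SD of the compound-free buffer control wells, on both duplicate plates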
Kir2-1 spec: mouse Kir2.1 off-target activity of KCNK9 modulators. shares compounds with KCNK9 block. Kir2.1 cells, FluxOR thallium flux fluorescence. inhibition, % at 10 µM. hit rate 4% among 4,900. AID 492993;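 active = thallium signal drop more than 5 SD beyond the mean of the no-compound control wells, seen in both duplicate plates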;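 also: signal is fluorescence rise after thallium addition divided by baseline fluorescence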
HEK293 Tl ctr: second check of KCNK9 modulator effects in non-induced HEK293 cells. shares compounds with KCNK9 block. FluxOR thallium flux. inhibition, % at 10 µM. hit rate 40% among 4,900. AID 492997;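 active = thallium signal drop beyond 5 SD of the untreated control mean, on both duplicate plates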
KCNK3 confirm: confirmation of human KCNK3 two-pore domain potassium channel inhibitors; shares compounds with KCNK3 block; CHO-KCNK3 thallium flux, FluxOR fluorescence; 0% buffer, 100% carvedilol maximal block; ratio percent of control, % at 10 µM; hit rate 99% among 2,400; AID 651638;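 active = ratio percent of control, averaged over triplicates, above buffer control mean plus 5 SD, cut at about 64% in these data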;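 also: ratio is the fluorescence rise from min to max over baseline after thallium stimulus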
KCNK3 uninduced: activity in cells without induced KCNK3 expression. shares compounds with KCNK3 block. non-induced KCNK3 parental cells, FluxOR thallium flux; active compounds read low. thallium flux ratio (lower = more inhibition) at 10 µM. hit rate 40% among 2,400;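 active = thallium flux ratio, averaged over three wells, more than 5 SD below the buffer control mean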;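 also: host cells are CHO cells without KCNK3 induction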
Hits are given with their value; 0 = inactive; - = not tested or not shown.

SMILES | KCNQ1 act | KCNK3 block | KCNK9 block | hERG protect | KCNQ1 inh | Kir21 block | KCNK9 inh conf | Kir2-1 spec | HEK293 Tl ctr | KCNK3 confirm | KCNK3 uninduced
O=C(c1ccc([N+](=O)[O-])c(CS(=O)(=O)c2ccc(Cl)cc2)c1)N1CCCC1 | 0 | 0 | 0 | 0 | 0 | 0 | - | - | - | - | -
COC(=O)[C@@H](NCc1ccc(OC)c(B(O)O)c1)C(C)C | - | 0 | - | - | - | - | - | - | - | - | -
C/C=C(/C)C(=O)OC1c2c(ccc3ccc(=O)oc23)OC(C)(C)C1OC(=O)/C(C)=C\C (stereo not given) | 0 | -9.1 | -13 | 0 | 0 | 0 | 59% | 0 | 35% | 126 | 0.14
CC1=C(C)CC(C(=O)NC2CCN(C(C)C)CC2)C(C(=O)O)C1 (stereo not given) | 0 | 0 | 0 | 0 | 0 | 0 | - | - | - | - | -
O=C(NC(=S)NC1C2CC3CC(C2)CC1C3)C12CC3CC(CC(C3)C1)C2 (stereo not given) | 0 | 0 | 0 | 0 | 0 | 0 | 0 | 0 | 0 | - | -
CC[C@H](C)[C@H](NC(=O)OCc1ccccc1)C(=O)OCC(=O)N1CCN(c2ccc(OC)cc2)CC1 | - | 0 | - | - | - | - | - | - | - | - | -
CCOC(=O)N1CCN(S(=O)(=O)c2ccc3c(c2)NC(=O)CO3)CC1 | - | 0 | - | - | - | - | - | - | - | - | -
CC(C)(C)c1cc(C(=O)NNc2cccc(Cl)c2)n(Cc2ccccc2)n1 | 0 | -12 | -15 | 0 | 10 | 0 | 64% | 0 | 48% | 123 | 0
CCCc1cc(C(=O)Cc2ccc(F)cc2)c(O)cc1O | 0 | -8.79 | -10.3 | 0 | 0 | 0 | 60.5% | 0 | 37.5% | 107.7 | 0
CC(C)CCNC(=O)c1onc(CSc2ccc(F)c(F)c2)c1C(=O)NCCC(C)C | 0 | 0 | 0 | 0 | 0 | 0 | 0 | 0 | 0 | - | -
Cc1ccc2c(CN(C)Cc3ccccc3)cc(=O)oc2c1C | 0 | -9.35 | 0 | 0 | 0 | 0 | 0 | 0 | 0 | 92.0 | 0
CCOc1ccc2[nH]c(=O)c(CN(CCc3ccccc3)C(=O)N3CCCC3)cc2c1 | 0 | 0 | 0 | 0 | 0 | 0 | 0 | 0 | 0 | - | -
Cc1cccc(C)c1NC(=O)c1ccc(-c2ccc(Cl)cc2Cl)o1 | 0 | -9 | -16 | 0 | 7 | 0 | 51% | 0 | 38% | 130 | 0.14
COc1ccc(C(=O)/C=C/c2ccc(OC)c(COc3ccc(F)cc3)c2)cc1 | 0 | -10 | -13 | 0 | 0 | 0 | 66% | 0 | 33% | 129 | 0.15
COc1ccc(/C=N/Nc2cc(C)nc3ccc(OC)cc23)c(OC)c1 | 0 | -14 | -16 | 0 | 14 | 0 | 0 | 0 | 38% | 151 | 0.11
N#Cc1cc2c(nc1SCC(O)CS(=O)(=O)Cc1ccc(Cl)cc1)CCCC2 (stereo not given) | 0 | -11 | 0 | 0 | 0 | 0 | - | - | - | 109 | 0.15
Cc1cccc(C(=O)Nc2scc(-c3ccc(Br)cc3)c2C(=O)O)c1 | 0 | 0 | 0 | 0 | 0 | 0 | - | - | - | - | -
CCN(CC)C(=O)Oc1nnc(SC(C)C)n1-c1ccc(Cl)cc1 | 0 | -9.58 | 0 | 0 | 0 | 0 | - | - | - | 86.3 | 0
COC(=O)C/C=C/[C@@H](C)[C@@H](/C=N/OCC[C@@H]1C=C[C@H](OC(C)=O)[C@@H](COC(C)=O)O1)NS(=O)(=O)c1ccc(C)cc1 | 0 | - | 0 | 0 | 0 | 0 | - | - | - | - | -
Cc1cc(C(=O)NNS(=O)(=O)c2cc(C(=O)O)ccc2Cl)c(C)n1-c1ccccc1 | - | 0 | - | - | - | - | - | - | - | - | -
Cc1ccc(NC(=S)N(CCN2CCOCC2)Cc2cc3cc4c(cc3[nH]c2=O)OCO4)cc1 | 0 | -10.6 | 0 | 0 | 0 | 0 | - | - | - | 92.3 | 0
Cc1ccc2nc(NCC(=O)NN)nc(-c3ccccc3)c2c1 | 0 | 0 | 0 | 0 | 0 | 0 | 0 | 0 | 0 | - | -
O=C(c1cc(Cl)ccc1F)N1CCCC(Nc2ccc3c(c2)OCCO3)C1 (stereo not given) | 0 | 0 | 0 | 0 | 0 | 0 | 0 | 0 | 0 | - | -
